Screening data from PubChem.
Most compounds without a hit are left out; they make up all but 1.2% or so of the library.
FN deposition inh: fibronectin deposition inhibition. AH1F fibroblasts, Alexa488-fibronectin deposition fluorescence, overnight. inhibition, % at 12.6 µM. 0.086% of 350,000 active. AID 743247;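 active means mean inhibition across replicates of 30% or more, regardless of how many single replicates reach that level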;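 further: positive control wells lacked labelled fibronectin entirely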
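Material: AH1F fibroblast monolayer depositing Alexa488-labelled fibronectin into matrix / Amount: 10000 AH1F cells per well / Signal: fluorescence 485/525 nm / Medium: DMEM, 2% serum / Compound: single dose, pinned / Incubation: 1 h cell adhesion before compound, then overnight fibronectin incubation / Reagent: Alexa488-FN, 24 nM final / Read-out: inhibition of fibronectin deposition signal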
A3A deaminase: human APOBEC3A DNA deaminase inhibition | recombinant A3A, FAM/TAMRA ssDNA deamination fluorescence | inhibition, % at 20 µM | 0.41% of 330,000 active;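 active means at least 40% inhibition at 20 µM here, with at most 30% in a related deaminase screen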;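 further: plate controls were A3A with DMSO for no effect and wells lacking A3A enzyme for full effect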
ABHD5 PLIN5 PPI: ABHD5-PLIN5 protein interaction inhibition. Q00G26+Q8WTS1. Split G. princeps luciferase complementation, luminescence, 4 h. inhibition, % at 4 µM. 0.78% of 360,000 active. AID 602281;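 active means inhibition above the mean inhibition across every tested compound plus 3 SD, cut at about 22% in these data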;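 further: 0% = DMSO only wells and the 100% control is not disclosed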
Target sequence (Q00G26 whole entry, looked up): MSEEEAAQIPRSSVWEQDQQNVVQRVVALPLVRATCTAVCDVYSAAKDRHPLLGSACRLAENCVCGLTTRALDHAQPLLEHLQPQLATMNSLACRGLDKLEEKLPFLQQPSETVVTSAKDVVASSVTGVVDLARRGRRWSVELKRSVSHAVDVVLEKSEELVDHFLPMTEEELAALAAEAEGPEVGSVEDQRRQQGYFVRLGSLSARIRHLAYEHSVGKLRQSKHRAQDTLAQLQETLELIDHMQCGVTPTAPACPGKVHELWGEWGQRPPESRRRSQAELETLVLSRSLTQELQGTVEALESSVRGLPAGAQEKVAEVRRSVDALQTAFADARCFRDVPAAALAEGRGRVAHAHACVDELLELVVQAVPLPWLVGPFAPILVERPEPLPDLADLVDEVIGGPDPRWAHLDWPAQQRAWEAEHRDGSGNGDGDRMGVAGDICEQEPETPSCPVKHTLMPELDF
Target sequence (Q8WTS1 whole entry, looked up): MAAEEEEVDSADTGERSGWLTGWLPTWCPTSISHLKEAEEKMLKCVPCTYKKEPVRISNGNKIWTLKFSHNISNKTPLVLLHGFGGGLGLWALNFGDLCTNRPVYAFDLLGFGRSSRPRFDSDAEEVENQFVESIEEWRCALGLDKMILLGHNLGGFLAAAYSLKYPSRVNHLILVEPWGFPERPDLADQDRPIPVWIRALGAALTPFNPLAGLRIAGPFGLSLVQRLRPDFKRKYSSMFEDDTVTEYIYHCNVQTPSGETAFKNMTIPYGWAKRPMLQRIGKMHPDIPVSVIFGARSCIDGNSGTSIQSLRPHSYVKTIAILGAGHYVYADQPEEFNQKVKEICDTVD
APOBEC3G inh: APOBEC3G (human) deaminase inhibition | Q9HC16 | recombinant A3G, ssDNA deamination FAM/TAMRA fluorescence | inhibition, % at 20 µM | 0.28% of 330,000 active | AID 493012;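 active means inhibition of at least 40% at 20 µM, with no more than 30% in the related APOBEC3A deaminase screen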;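 further: plate controls were DMSO wells with A3G for no effect and wells lacking A3G enzyme for full effect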
A3A conf: APOBEC3A (human) deaminase inhibition, confirmed; shares compounds with A3A deaminase; recombinant A3A, ssDNA deaminase UDG fluorescence assay; inhibition, % at 20 µM; 63% of 1,400 active; AID 493151;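 active means inhibition reaching a set limit, 80% of the first screen's cutoff, at 20 µM in any replicate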;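 further: plate controls were DMSO wells with A3A for no effect and wells lacking A3A enzyme for full effect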
UDG A3A counter: counter-screen for APOBEC3A inhibitors: UDG | inhibition, % at 20 µM | shares compounds with A3A deaminase | 1,000 tested, under 10 active | AID 504714 | UDG counterscreen, FAM/TAMRA uracil oligo fluorescence; call rule not given here
A3G conf: APOBEC3G (human) deaminase inhibition, confirmed | shares compounds with APOBEC3G inh | recombinant A3G ssDNA deaminase, UDG/FAM-TAMRA fluorescence | inhibition, % at 20 µM | 72% of 890 active;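 active means inhibition reaching a set limit in any replicate at 20 µM, the limit being 80% of the first screen's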
UDG ctr A3G: inhibits E. coli UDG, flagging false APOBEC3G inhibitors; shares compounds with APOBEC3G inh; UDG counterscreen, FAM/TAMRA oligo fluorescence; inhibition, % at 20 µM; 710 tested, under 10 active; AID 504715;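 active means compounds giving 40% or more inhibition at 20 µM in any one of the three replicates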;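 further: plate controls were DMSO wells with UDG and oligo for no effect and DMSO wells lacking both for full effect; inhibitors lower the FAM signal released by uracil excision and alkaline cleavage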
ABHD5-PLIN5 conf: ABHD5-PLIN5 interaction inhibition, confirmed; biochemical ABHD5-PLIN5 interaction, luminescence; 67% of 2,200 active; shares compounds with ABHD5 PLIN5 PPI; inhibition, % at 4 µM; in the data active means inhibition above about 23%;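 further: 0% = DMSO vehicle wells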
HNF4 split-luc: HNF4 split-luciferase signal hit, counter-screen; AID 651674; 77% of 2,200 active; shares compounds with ABHD5 PLIN5 PPI; inhibition, % at 4 µM; HNF4 dimerization, luminescence, biochemical;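 active means mean inhibition across replicate wells exceeding the computed hit threshold, cut at about 13% in these data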;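 further: light from luciferase halves that rejoin when HNF4 fusion proteins dimerize; 0% = DMSO only wells and the 100% control is not given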
* = called active by the depositor; . = no result shown.

SMILES	FN deposition inh	A3A deaminase	ABHD5 PLIN5 PPI	APOBEC3G inh	ABHD5-PLIN5 conf	HNF4 split-luc	others
COC(=O)C[C@H]1CC[C@@H]2NC[C@@H](O)COC[C@H]2O1	-10	.	.	.	.	.
CC=Cc1ccc2n(c1=O)C[C@@H]1[C@@H](CO)[C@H](C(=O)OC)[C@H]2N1S(=O)(=O)c1ccccc1C (mixture of isomers)	-1	.	.	.	.	.
C/C=C/c1ccc(C2[C@@H]3CN(Cc4cccnc4)C[C@H]2N3)cc1 (stereo partly drawn)	-1	.	.	.	.	.
C[C@H]1CN([C@@H](C)CO)C(=O)CCCn2nncc2CO[C@@H]1CN(C)C(=O)Oc1ccc2ccccc2c1	-4	.	.	.	.	.
CN1C(=O)/C(=C/c2cccn2-c2ccc3ccccc3c2)C(=O)NC1=S	.	14	7	16	.	.
CCC1(c2ccc(C)cc2)C(=O)NC(=S)NC1=O	-1	.	13	.	.	.
OC[C@H]1[C@@H]2c3ccccc3NC[C@@H]2N1Cc1cccnc1	-2	.	.	.	.	.
S=P(Nn1cnnc1)(c1ccccc1)c1ccccc1	5	5	30*	-8	3	3
C/C=C/c1ccc([C@H]2[C@H]3CN(C(=O)Cc4cccnc4)CCCCN3[C@H]2CO)cc1	-2	.	.	.	.	.
CC(C)COC(=O)c1ccccc1C(=O)OCC(C)C	.	-4	2	-7	.	.
CC=Cc1ccc2n(c1=O)C[C@H]1[C@H](CO)[C@@H](C(=O)OC)[C@@H]2N1S(=O)(=O)c1ccccc1C (mixture of isomers)	-7	.	.	.	.	.
CCOC(=O)[C@]12Cc3cc(OC)ccc3[C@H]1N(Cc1ccccc1)C(=O)c1ccccc12	0	.	-10	.	.	.
CCCCn1c(NS(=O)(=O)c2ccc(C)cc2)c(C(=O)OCC)c2nc3ccccc3nc21	12	0	-21	-5	.	.
C=C1N2CCC(CC2)C1(O)c1ccc(C)cc1 (stereo not drawn)	-2	-6	3	-6	.	.
CCn1c(NN=O)nc2ccccc21	-20	-1	6	58*	.	.	A3G conf=14;UDG ctr A3G=-1
Cc1cc(/C=C2\C(=O)NC(=O)N(c3ccc(Cl)cc3)C2=O)c(C)n1-c1cccc(C(=O)O)c1	-8	24	12	10	.	.
CN1C2CCC1C(C(=O)O)C(OC(=O)c1ccccc1)C2 (stereo not drawn)	.	0	5	-6	.	.
COc1ccc(CCNC(=O)c2c(N)n(CCN3CCOCC3)c3nc4ccccc4nc23)cc1OC	-5	3	25*	-3	16	3
CN(C)C(=O)OCc1n(C)cc[n+]1C	.	-2	1	-5	.	.
CCC(=O)N1[C@@H]2c3ccc(C4=CCCC4)c(=O)n3C[C@H]1[C@H](CO)[C@H]2C(=O)OC	-3	.	.	.	.	.
C[C@@H]1CN([C@@H](C)CO)C(=O)CCCn2cc(nn2)CO[C@@H]1CN(C)C(=O)Oc1cccc2ccccc12	0	.	.	.	.	.
CC1=CC2/C=C(\C)CCC(O)C(O)/C=C/C(=O)C23C(=O)NC(CC(C)C)C3C1C (stereo not drawn)	.	-3	65*	-8	90*	103*
Cc1ccc(-n2c(O)c(C=Nc3ccc(S(N)(=O)=O)cc3)c(=O)[nH]c2=O)cc1	11	-5	7	-9	.	.
COc1ccc2[nH]cc(CCNCc3cccnc3)c2c1	3	-5	9	-4	.	.
CCCCCN1C(=O)c2ccccc2[C@@]2(C(=O)OCC)Cc3cc(OC)ccc3[C@@H]12	7	.	25*	.	14	12
SMILES	FN deposition inh	A3A deaminase	ABHD5 PLIN5 PPI	APOBEC3G inh	ABHD5-PLIN5 conf	HNF4 split-luc	others
CCN(CC)c1ccc(/C=C/[N+](=O)[O-])cc1	5	-1	54*	-9	96*	96*
C[C@@H]1CN([C@H](C)CO)C(=O)c2c(c3ccccc3n2C)-c2ccccc2CO[C@H]1CN(C)C(=O)Oc1ccccc1	-7	.	.	.	.	.
Cc1ccccc1CN1Cc2cnnn2-c2ccccc2C1C#N (stereo not drawn)	7	.	74*	.	96*	96*
CN1C(=O)C(=Cc2ccccc2OS(=O)(=O)c2ccccc2)C(=O)N(C)C1=O	-1	1	45*	-6	76*	74*
O=C1NC(=O)N(c2ccccc2)C(=O)/C1=C\c1ccccc1[N+](=O)[O-]	-4	1	24*	2	78*	80*
CNS(=O)(=O)c1ccc(N=Cc2c(O)n(-c3ccc(C)cc3)c(=O)[nH]c2=O)cc1	0	0	28*	-5	10	37*
C[CH2][Hg][S]c1ccccc1C(=O)O	26	73	28*	87	49*	83*
Cc1cc(C)n(-c2ccc(NN=C(C#N)C#N)cc2)n1	-7	-2	44*	-7	49*	43*
Nc1cc2nc3ccccc3nc2cc1N	2	18	-9	48*	.	.	A3G conf=25*;UDG ctr A3G=0
C[C@@H]1CN([C@H](C)CO)C(=O)CCCn2nncc2CO[C@H]1CN(C)C(=O)Oc1ccc2ccccc2c1	3	.	-3	.	.	.
O=C1C2CCCN2C(c2cccs2)N1c1ccccn1 (stereo not drawn)	1	0	-2	89*	.	.	A3G conf=16;UDG ctr A3G=-3
O=C(Cc1ccccc1)N1CC2(C1)[C@H](c1ccccc1)[C@H](CO)N2Cc1cccc(Cl)c1	-4	.	.	.	.	.
COC(=O)C[C@H]1CC[C@H]2NC[C@H](O)COC[C@@H]2O1	-25	.	.	.	.	.
CCCCn1c(NC(=O)c2ccco2)c(C(=O)OCC)c2nc3ccccc3nc21	.	-2	31*	5	41*	62*
COc1cc2c(cc1OC)-c1c3c(cc4c1[C@@H](C2)N(C)CC4)OCO3	0	26	3	45*	.	.	A3G conf=24
C/C(=N\Nc1cccc2ccccc12)c1c(O)n(Cc2ccccc2)c(=O)[nH]c1=O	-8	-7	0	41*	.	.	A3G conf=16;UDG ctr A3G=-5
NC(N)=Nc1ccc2[nH]c3c(c2c1)C[C@@]1(O)[C@H]2Cc4ccc(O)c5c4[C@@]1(CCN2CC1CC1)[C@H]3O5	.	16	12	84*	.	.	A3G conf=97*;UDG ctr A3G=-1
O=C1NC(=O)N(c2ccc3c(c2)OCO3)C(=O)/C1=C\c1ccc(-c2ccccc2C(=O)O)o1	1	76*	30*	26	78*	89*	A3A conf=65*;UDG A3A counter=-2
CCOC(=O)[C@]12Cc3cc(C)ccc3[C@H]1N(C1CCCCC1)C(=O)c1cc(OC)ccc12	-3	.	61*	.	43*	54*
